An excerpt weighted towards active compounds, which were near 2.4% of everything screened.
beta cell repl = MIN6 beta-cell proliferation induction; AID 2380; MIN6 cells proliferation, ATPlite luminescence, 48 h; cells starved in 0.2% serum; 100% = growth in 10% serum; proliferation, % at 10 µM; 0.29% of 330,000 active;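 active means compounds whose signal lies at least 3.5 SD above the mean of all wells on their plate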;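 further: 0% = DMSO-treated cells in low-serum medium and 100% = 10% serum control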
DAGLB inh = blocks human DAGLB lipase activity | HEK293T DAGLB membrane lysate, EnzChek fluorogenic substrate | inhibition, % at 5.17 µM | 0.059% of 340,000 active; in the data active means inhibition above about 34%;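 further: 0% = enzyme with vehicle and 100% = wells lacking enzyme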
Myeloid diff 2 = myeloid differentiation induction; ER-HoxA9 myeloid progenitors, lysozyme-GFP differentiation, flow cytometry; calls only at 10 µM; 1% of 360,000 active; AID 624256;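 active means normalized GFP-positive differentiation at or above the plate's own cutoff, the solvent-only control mean plus 3 SD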;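 further: cells exposed to compound for four days before flow analysis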
CendR NRP1 mod = alters CendR peptide binding to human NRP-1 | O14786 | FAM-RPARPAR peptide binding to NRP-1, fluorescence polarization | inhibition, % at 25 µM | 0.85% of 360,000 active;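 active means inhibition or corrected inhibition above about 18%, plus a signal ratio from 0.5 to 1.5, limit read from the data, passing the limit was not always enough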
SENP1 inh = blocks the human SENP1 SUMO protease catalytic domain | Q9P0U3 | recombinant SENP1 catalytic domain, CyPet-SUMO1-YPet FRET cleavage | inhibition, % at 10 µM | 0.21% of 360,000 active;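 active means inhibition at least 30% at 10 µM, raw YFP signal under a set limit, fluorescence ratio 0.5 to 1.5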;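 further: 0% = enzyme with DMSO and 100% = no enzyme wells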
Target sequence (Q9P0U3 419-644 limits assumed): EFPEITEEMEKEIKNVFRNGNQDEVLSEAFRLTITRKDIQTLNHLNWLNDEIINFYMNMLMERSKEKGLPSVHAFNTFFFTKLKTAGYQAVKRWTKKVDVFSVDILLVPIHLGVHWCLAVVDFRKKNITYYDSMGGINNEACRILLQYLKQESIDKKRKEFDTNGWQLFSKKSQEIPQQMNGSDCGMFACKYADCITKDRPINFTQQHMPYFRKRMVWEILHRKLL
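Material: hSENP1 catalytic domain, recombinant; medium: Tris pH 8 with BME, BSA, NP40 and catalase; compound: single concentration of 10 µM compound, 0.5% DMSO final; technique: FRET read of cyan and yellow fluorescence; timing: 50 min enzyme reaction, room temperature, light-protected; reagent: SFCypet-SUMO1-SFYpet substrate at 25 nM; control set: no-enzyme low, enzyme-DMSO high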
MT1-MMP act inh = MT1-MMP (human) activation inhibition; P50281; HT1080 RFP-PRO-GFP cells, GFP/RFP ratio fluorescence, overnight; percent of plate control window, DMSO zero; GFP/RFP ratio change, % at 20 µM; 0.061% of 360,000 active; AID 651647;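 active means GFP/RFP ratio change of at least 30% with cell ATP level not reduced by more than half and red fluorescence within 50% of control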
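Compound: 20 µM single dose, 1% DMSO / System: HT1080 RFP-PRO-GFP cells / Controls: DMSO and RFP-L50D-GFP cell wells / Read-out basis: GFP/RFP fluorescence ratio / Schedule: overnight compound exposure at 37 °C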
The depositor's hits bear a star; i = inactive; ? = inconclusive; . = not tested or not shown; + = active, no number.

SMILES	beta cell repl	DAGLB inh	Myeloid diff 2	CendR NRP1 mod	SENP1 inh	MT1-MMP act inh
O=C(C1=C[C@@H](C2CC2)C[C@@H](OCc2ccc(CO)cc2)O1)N1CCN(Cc2ccccc2)CC1	-2.9	-2.6	i	-1.0	-2.3	5.7
CCOc1ccc2[nH]cc(S(=O)(=O)c3ccc(F)cc3)c(=O)c2c1	-1.6	-1.7	i	-16.5	-2.5	-3.4
COC(=O)[C@H](Cc1ccccc1)NC(=O)[C@@H](N)CC(=O)OCc1ccccc1	-4.0	2.2	+	-31.9	1.6	3.6
CCc1nnc(SCC(=O)Nc2ccc3c(c2)OCO3)n1CC	-1.8	-0.5	i	28.5*	1.8	1.5
CN(CCN1CCOCC1)Cc1nc(-c2ccccc2)no1	-1.4	-4.8	i	11.5	1.4	-3.1
O=C(O)c1ccc(N=C2SCC(=O)N2Cc2ccccc2)cc1	3.1	2.3	i	6.4	0.7	0.1
O=C1C2C(c3ccccc3)C=CC(c3ccccc3)C2C(=O)N1CCCO (stereo unspecified)	0.8	-1.8	i	21.9*	-0.9	5.3
CN(C)Cc1cc(O)c(CN(C)C)cc1O	-4.0	-0.3	i	6.3	32.5*	-5.3
Cc1ccc(C(=O)CCS(=O)(=O)c2ccc(Cl)cc2)cc1	-6.9	-0.9	+	20.3*	0.9	1.5
CC(c1ccco1)N(C(=O)c1cc(Cl)cc(Cl)c1)c1ccccn1 (stereo unspecified)	0.0*	-1.4	.	7.3	0.2	-4.2
O=C(C(O)c1ccccc1)N1CCN(S(=O)(=O)c2ccc(C(F)(F)F)cc2)CC1 (stereo unspecified)	.	.	i	3.1	2.4	-3.6
CCN(c1ccccc1)S(=O)(=O)c1ccc(C(=O)N(CCCN(C)C)c2nc3cc4c(cc3s2)OCO4)cc1	-6.8	2.0	i	22.5*	-1.5	-4.7
Cc1ccc(NC(=O)CCC(=O)NNC(=O)COc2ccc([N+](=O)[O-])cc2)c(C)c1	1.0	3.5	i	9.3	-1.6	-0.8
CCN1CCc2c(sc(NC(=O)c3ccc(S(=O)(=O)N4CCOCC4)cc3)c2C(N)=O)C1	2.9	0.5	i	-10.0	-28.0	-3.2
O=S(=O)(N=C1C=CC(=NS(=O)(=O)c2ccccc2)c2ccccc21)c1ccccc1	.	6.2	+	-6.8	60.0*	8.0
O=C(c1ccccc1F)N1CCN(Cc2ccccc2F)CC1	-1.9	-1.0	i	29.1*	1.9	-5.2
COc1ccc2cc1Oc1ccc(cc1)CC1c3c(cc(OC)c4c3Oc3cc5c(cc3O4)CCNC5C2)CCN1C (stereo unspecified)	-5.9	-2.3	+	3.4	1.1	-18.6
CN(C)c1ccc(/C=N/NC(=O)c2nonc2N)cc1[N+](=O)[O-]	-2.4	3.8	i	24.7*	1.6	0.1
CNC(=O)NC(=O)CSc1cccc(C(F)(F)F)c1	-0.9	-0.1	i	38.0*	1.1	3.4
O=C(Cc1ccccc1)NCC(=O)N/N=C/c1ccc(Cl)cc1	-0.5	-0.6	i	2.8	2.8	-1.6
C/C(=C\c1ccccc1)C(=O)N1CCN(c2cccc(C(F)(F)F)c2)CC1	0.0	-13.4	i	29.4*	0.9	-2.0
CC(C)c1ccc(NC2CCCN(C(=O)c3cscn3)C2)cc1 (stereo unspecified)	-1.7	2.0	i	20.9*	0.2	2.3
O=C(CCNC(=O)c1ccco1)NNC(=O)c1ccc(Br)cc1	.	0.9	+	7.8	2.0	1.0
CCC1(C)COC(C)(CC(=O)NNC(=O)Nc2ccccc2)OC1 (stereo unspecified)	-1.3	0.4	i	-18.2	0.4	-3.3
COc1cc2oc3cc(C#Cc4ccc(N)cc4)ccc3c(=O)c2cc1OC	-1.1	2.9	i	-33.9	-25.6	-19.6
SMILES	beta cell repl	DAGLB inh	Myeloid diff 2	CendR NRP1 mod	SENP1 inh	MT1-MMP act inh
CC(Sc1nnnn1C1CC1)C(=O)N1c2ccccc2NC(=O)C1(C)C (stereo unspecified)	-4.5	0.8	i	25.6*	0.4	-0.3
CCc1ccc(S(=O)(=O)/N=C2\C=CC(=O)c3ccccc32)cc1	-5.8	.	.	.	.	.
Cc1ccc(CNC(=O)c2cc3c(=O)n4ccccc4nc3n(Cc3ccco3)c2=N)cc1	-3.7	13.4	i	-25.8	-21.4	-5.9
COC(=O)c1ccccc1NC(=O)CSCC(=O)Nc1ccccc1	-1.1	-2.7	i	-1.8	4.5	-0.3
CC(=O)Nc1ccc(S(=O)(=O)N2CCSC2c2ccc(C)cc2)cc1 (stereo unspecified)	-0.1	-0.5	i	15.1	-1.7	-0.5
COc1ccc(CN2CCN(S(=O)(=O)c3ccc(NC(C)=O)cc3)CC2)cc1	-2.3	-3.2	i	3.5	-0.7	-5.6
C=CCn1c(SCC(=O)c2cccs2)nc2sc(C)c(C)c2c1=O	-0.7	-10.8	+	-19.2	0.4	4.0
CCN1/C(=C/c2ccc3cc(C)ccc3[n+]2CC)Sc2cc(C)ccc21	.	-11.8	?	-231.7	102.0	-23.2
CN(C1=C(NC(=O)c2ccccc2)C(=O)c2ccccc2C1=O)C1CCS(=O)(=O)C1 (stereo unspecified)	-6.1	0.1	?	44.9*	12.2	1.5
O=C(COC(=O)c1ccc([N+](=O)[O-])s1)c1ccc[nH]1	-5.9	2.0	i	-11.3	2.0	-2.4
COc1c(C(=O)Nc2ccc(Cc3ccncc3)cc2)ccc2ccccc12	-1.6	-2.6	i	-4.6	1.7	3.1
CCCCC1=CC2=CC(=O)C(C)(OC(=O)CC)C(=O)C2=CN1Cc1ccc(OC)cc1 (stereo unspecified)	-0.7	2.9	i	35.2*	-47.0	-4.9
Cc1ccc(C(=O)N/N=C/c2ccc([N+](=O)[O-])s2)cc1	-6.0	-0.5	?	-25.2	-4.3	2.6
CCCNC(=O)C1(C)CCN1C(=O)Cc1ccc(C(C)(C)C)cc1 (stereo unspecified)	.	.	i	-7.9	3.5	-0.8
CN(C)CCOC(c1ccccc1)c1ccccc1 (tested in a mixture with another compound)	-0.5	0.4	+	17.1	1.2	-2.9
O=C(NC1CCCCC1)Oc1cccc2ccccc12	-0.4	-0.4	i	-1.6	3.2	-5.0
Cc1cccc(NC(=O)COC(=O)c2cccc3c2C(=O)c2ccccc2C3=O)c1C	0.0	1.7	i	3.9	-2.7	5.1
Cc1nc(C)c(N)c(=O)[nH]1	-1.5	-0.5	i	23.9*	-0.4	-5.4
CCOc1ccccc1CNn1nnnc1N	-5.4	1.3	+	-8.5	1.3	4.9
CN1CCN(C(=O)C2Cc3c(-c4ccc5c(c4)OCO5)ccnc3O2)CC1 (stereo unspecified)	.	.	i	3.5	-1.6	2.3
OCC[C@@H]1C[C@@H](O)[C@H](O)[C@]2(OCc3ccccc32)O1	-1.6	0.0	i	26.9*	0.9	3.0
